Data taken from paper PMC7452071 (Acta Pharmaceutica Sinica. B, 2019).

What was measured:
[1] = molecular target: human recombinant HDAC1 enzyme (Homo sapiens, UniProt Q13547); test: HDACs activity assay, HDAC1; assay type: biochemical; settings: read-out: IC50 HDAC1; Table 3, Table S1 and text
HCT116 (colon cancer) = test: In vitro cell viability assay; assay type: cell-based; settings: Homo sapiens, HCT-116, 48 h, read-out: IC50 HCT116
MCF-7 (breast cancer) = test: In vitro cell viability assay; assay type: cell-based; settings: Homo sapiens, MCF7, 48 h, read-out: IC50 MCF-7
A549 (lung cancer) = test: In vitro cell viability assay; assay type: cell-based; settings: Homo sapiens, A549, 48 h, read-out: IC50 A549
TOP2α = TOP2α (Homo sapiens, UniProt P11388); test: TOP2-mediated pBR322 DNA relaxation assay; assay type: biochemical
TOP2α, sequence (P11388 whole entry): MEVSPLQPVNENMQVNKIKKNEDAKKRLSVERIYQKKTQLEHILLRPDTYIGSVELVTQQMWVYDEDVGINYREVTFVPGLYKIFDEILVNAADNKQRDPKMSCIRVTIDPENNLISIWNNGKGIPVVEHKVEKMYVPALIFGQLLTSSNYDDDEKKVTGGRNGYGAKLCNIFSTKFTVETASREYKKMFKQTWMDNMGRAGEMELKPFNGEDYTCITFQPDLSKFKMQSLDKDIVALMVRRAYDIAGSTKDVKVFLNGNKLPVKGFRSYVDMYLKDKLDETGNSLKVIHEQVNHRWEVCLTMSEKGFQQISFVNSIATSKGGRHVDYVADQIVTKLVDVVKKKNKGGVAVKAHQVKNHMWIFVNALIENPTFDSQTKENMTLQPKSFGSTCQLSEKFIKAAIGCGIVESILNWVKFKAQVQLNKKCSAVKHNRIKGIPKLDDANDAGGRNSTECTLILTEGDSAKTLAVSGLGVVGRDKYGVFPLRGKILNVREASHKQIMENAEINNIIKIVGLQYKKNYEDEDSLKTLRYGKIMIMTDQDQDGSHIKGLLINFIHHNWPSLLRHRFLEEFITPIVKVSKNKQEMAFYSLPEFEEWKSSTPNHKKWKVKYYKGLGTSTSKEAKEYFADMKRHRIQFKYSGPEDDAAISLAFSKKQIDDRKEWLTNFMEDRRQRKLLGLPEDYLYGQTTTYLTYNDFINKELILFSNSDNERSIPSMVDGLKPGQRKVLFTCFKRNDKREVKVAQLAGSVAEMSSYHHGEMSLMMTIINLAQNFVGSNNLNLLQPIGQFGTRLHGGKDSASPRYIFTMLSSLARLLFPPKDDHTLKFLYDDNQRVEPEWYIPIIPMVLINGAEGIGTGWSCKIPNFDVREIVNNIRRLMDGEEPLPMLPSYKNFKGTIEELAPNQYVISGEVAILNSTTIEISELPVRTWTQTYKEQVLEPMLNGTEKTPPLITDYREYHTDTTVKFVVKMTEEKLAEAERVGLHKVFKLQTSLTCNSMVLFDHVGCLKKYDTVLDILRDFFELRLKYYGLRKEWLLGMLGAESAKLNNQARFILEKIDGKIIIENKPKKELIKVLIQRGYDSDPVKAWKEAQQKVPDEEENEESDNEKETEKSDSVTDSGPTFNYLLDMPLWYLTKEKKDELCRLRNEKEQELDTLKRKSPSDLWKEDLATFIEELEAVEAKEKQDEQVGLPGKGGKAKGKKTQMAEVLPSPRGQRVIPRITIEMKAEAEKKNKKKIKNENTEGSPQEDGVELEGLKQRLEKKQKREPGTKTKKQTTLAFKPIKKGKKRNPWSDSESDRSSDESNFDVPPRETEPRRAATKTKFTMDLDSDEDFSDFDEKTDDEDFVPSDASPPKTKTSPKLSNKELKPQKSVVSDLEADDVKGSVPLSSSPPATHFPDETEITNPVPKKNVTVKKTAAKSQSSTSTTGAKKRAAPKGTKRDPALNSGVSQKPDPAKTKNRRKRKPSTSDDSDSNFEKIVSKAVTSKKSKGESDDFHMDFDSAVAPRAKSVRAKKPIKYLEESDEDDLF

HUVEC = test: Cytotoxicity against human normal cell line HUVEC; assay type: cell-based; settings: read-out: IC50 HUVEC
[2] = system: hematological cell lines (HL60, K562 and HEL); test: Antiproliferative activity, hematological cell lines together; assay type: cell-based; settings: read-out: IC50 range toward hematological cell lines
[3] = In vitro metabolic stability in mice liver microsomes; assay type: in vitro ADME
HDAC2 = HDAC2 (Homo sapiens, UniProt Q92769); test: HDACs activity assay, HDAC2; assay type: biochemical
How it was run: (§1)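 Enzyme reactions run 30 min at 37 °C in 25 mmol/L Tris pH 8.0, 137 mmol/L NaCl, 2.7 mmol/L KCl, 1 mmol/L MgCl2, 0.1 mg/mL BSA with the HDAC isoform and its substrate. Test compound diluted in 10% DMSO, final DMSO 1%. Fluorescent product read at excitation 350–360, emission 450–460. IC50 from normalized nonlinear dose-response fit. At least three independent runs; mean ± SD (n = 3).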

HDAC3 = HDAC3 (Homo sapiens, UniProt O15379); test: HDACs activity assay, HDAC3; assay type: biochemical
How it was run: as §1

HDAC4 = HDAC4 (Homo sapiens, UniProt P56524); test: HDACs activity assay, HDAC4; assay type: biochemical
HDAC4, sequence (P56524 whole entry): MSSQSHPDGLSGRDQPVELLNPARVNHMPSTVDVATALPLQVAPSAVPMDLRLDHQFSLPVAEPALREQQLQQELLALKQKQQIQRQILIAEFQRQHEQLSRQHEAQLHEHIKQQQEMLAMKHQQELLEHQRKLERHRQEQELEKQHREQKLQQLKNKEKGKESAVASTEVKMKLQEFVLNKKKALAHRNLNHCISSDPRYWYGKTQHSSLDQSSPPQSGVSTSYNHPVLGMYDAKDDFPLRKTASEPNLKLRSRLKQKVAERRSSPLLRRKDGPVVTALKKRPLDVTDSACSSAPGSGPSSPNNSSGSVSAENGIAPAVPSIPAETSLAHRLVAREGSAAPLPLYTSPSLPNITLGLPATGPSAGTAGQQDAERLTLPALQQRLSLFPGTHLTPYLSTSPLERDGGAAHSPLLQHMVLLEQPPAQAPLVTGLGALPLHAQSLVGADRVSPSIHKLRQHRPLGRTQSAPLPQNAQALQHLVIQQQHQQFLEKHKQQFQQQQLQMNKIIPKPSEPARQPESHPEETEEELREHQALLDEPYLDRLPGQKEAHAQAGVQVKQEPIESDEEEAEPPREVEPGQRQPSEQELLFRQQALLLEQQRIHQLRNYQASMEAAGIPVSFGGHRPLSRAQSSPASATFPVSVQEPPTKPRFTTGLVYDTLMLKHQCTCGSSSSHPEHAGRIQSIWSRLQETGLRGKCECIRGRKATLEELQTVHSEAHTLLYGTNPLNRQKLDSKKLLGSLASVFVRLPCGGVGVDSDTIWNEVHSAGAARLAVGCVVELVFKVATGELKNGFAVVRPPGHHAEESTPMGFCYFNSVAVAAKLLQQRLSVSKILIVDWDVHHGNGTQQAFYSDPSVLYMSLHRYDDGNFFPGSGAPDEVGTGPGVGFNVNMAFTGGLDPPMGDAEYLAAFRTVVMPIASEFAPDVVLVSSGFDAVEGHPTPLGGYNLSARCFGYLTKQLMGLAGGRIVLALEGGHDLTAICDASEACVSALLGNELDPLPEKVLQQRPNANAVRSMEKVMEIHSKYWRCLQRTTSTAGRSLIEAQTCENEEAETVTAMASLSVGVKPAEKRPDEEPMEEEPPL
How it was run: as §1

HDAC6 = HDAC6 (Homo sapiens, UniProt Q9UBN7); test: HDACs activity assay, HDAC6; assay type: biochemical
HDAC6, sequence (Q9UBN7 whole entry): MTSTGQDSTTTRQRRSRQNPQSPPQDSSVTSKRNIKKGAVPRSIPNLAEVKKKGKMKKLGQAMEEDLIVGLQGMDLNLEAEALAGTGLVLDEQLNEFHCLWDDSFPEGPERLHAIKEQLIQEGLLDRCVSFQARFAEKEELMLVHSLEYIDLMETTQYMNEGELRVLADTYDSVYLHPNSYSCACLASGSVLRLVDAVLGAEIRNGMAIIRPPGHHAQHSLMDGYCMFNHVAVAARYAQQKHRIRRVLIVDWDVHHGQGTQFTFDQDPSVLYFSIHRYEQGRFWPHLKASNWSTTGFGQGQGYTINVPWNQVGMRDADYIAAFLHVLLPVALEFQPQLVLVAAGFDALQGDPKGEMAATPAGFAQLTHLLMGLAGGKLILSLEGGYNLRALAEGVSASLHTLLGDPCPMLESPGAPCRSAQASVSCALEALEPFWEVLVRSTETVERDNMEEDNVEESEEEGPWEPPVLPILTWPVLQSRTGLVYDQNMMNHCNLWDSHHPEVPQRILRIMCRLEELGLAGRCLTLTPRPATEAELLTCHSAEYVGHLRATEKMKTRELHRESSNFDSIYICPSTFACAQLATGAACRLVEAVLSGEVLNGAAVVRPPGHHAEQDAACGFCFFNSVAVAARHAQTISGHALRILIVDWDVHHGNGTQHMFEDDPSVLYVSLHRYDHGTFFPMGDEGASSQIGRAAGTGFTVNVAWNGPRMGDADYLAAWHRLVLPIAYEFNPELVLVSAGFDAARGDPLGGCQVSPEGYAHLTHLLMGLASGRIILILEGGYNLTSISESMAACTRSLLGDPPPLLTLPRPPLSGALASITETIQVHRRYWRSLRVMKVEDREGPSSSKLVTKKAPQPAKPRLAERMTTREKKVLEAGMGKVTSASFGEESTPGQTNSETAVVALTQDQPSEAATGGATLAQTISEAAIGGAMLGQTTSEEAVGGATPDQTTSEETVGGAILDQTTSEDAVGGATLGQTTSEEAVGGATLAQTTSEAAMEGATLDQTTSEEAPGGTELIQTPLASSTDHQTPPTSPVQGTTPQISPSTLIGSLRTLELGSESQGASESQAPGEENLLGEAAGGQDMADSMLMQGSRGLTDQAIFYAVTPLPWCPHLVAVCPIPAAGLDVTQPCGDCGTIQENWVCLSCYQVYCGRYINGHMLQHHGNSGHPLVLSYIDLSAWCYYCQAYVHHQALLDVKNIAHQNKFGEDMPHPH
How it was run: as §1

HDAC8 = HDAC8 (Homo sapiens, UniProt Q9BY41); test: HDACs activity assay, HDAC8; assay type: biochemical
HDAC8, sequence (Q9BY41 whole entry): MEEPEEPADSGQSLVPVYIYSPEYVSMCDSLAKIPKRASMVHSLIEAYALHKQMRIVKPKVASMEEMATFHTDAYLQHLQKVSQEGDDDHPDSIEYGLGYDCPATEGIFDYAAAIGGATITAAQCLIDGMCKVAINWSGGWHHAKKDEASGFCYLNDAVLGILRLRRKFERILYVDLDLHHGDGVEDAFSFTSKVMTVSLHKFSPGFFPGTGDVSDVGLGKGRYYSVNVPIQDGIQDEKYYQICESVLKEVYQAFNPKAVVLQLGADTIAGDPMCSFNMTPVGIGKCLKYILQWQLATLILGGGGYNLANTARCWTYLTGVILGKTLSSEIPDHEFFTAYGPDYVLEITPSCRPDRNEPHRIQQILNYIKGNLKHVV
How it was run: as §1

HDAC10 = HDAC10 (Homo sapiens, UniProt Q969S8); test: HDACs activity assay, HDAC10; assay type: biochemical
How it was run: as §1

HDAC11 = HDAC11 (Homo sapiens, UniProt Q96DB2); test: HDACs activity assay, HDAC11; assay type: biochemical
HDAC11, sequence (Q96DB2 whole entry): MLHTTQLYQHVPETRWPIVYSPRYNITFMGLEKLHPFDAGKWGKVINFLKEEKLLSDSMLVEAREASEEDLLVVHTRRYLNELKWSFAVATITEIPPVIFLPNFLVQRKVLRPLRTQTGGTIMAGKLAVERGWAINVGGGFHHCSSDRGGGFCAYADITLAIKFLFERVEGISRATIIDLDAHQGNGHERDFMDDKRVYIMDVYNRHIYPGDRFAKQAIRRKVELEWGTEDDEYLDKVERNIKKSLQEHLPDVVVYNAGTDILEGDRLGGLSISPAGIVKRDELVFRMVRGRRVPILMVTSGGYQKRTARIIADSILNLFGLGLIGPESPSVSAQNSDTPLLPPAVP
How it was run: as §1

[4] = system: Acetyl-H3 and Acetyl-H4 in HCT116 cells; test: Western blot for acetylated histones H3 and H4; assay type: cell-based, human; settings: 0.5 and 5 μmol/L, 24 h
How it was run: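 HCT116 cells (35 × 10^4/well) were exposed 24 h to test compound or DMSO vehicle, washed with cold PBS and lysed 30 min on ice in RIPA with protease/phosphatase inhibitors. BCA-quantified protein (30 μg) was run on SDS-PAGE and transferred to PVDF. Membranes were blocked 2 h in 5% BSA, probed overnight at 4 °C with anti-histone H3 and H4 antibodies, then secondary 1.5 h. Infrared imaging.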

γH2AX in HCT116 cells = test: Western blot for γH2AX; assay type: cell-based, human; settings: 0.5 and 5 μmol/L, 24 h
How it was run: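 HCT116 seeded at 35 × 10^4 cells/well, treated 24 h with test compound or vehicle. Cells washed in cold PBS, lysed 30 min on ice in RIPA with protease and phosphatase inhibitors, protein quantified by BCA. 30 μg resolved by SDS-PAGE, transferred to PVDF, blocked 2 h in 5% BSA, primary antibody overnight at 4 °C, secondary 1.5 h, infrared imaging.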

HCT116 cells [5] = test: Flow cytometry assay of cell apoptosis; assay type: cell-based, human; settings: 48 h
HCT116 cells [6] = test: Flow cytometry analysis of cell cycle; assay type: cell-based, human; settings: 48 h
[7] = Pharmacokinetic study in SD rats; assay type: in vivo; settings: male, Sprague-Dawley, rat, plasma, 20 mg/kg
HCT116 xenograft = test: In vivo tumor growth inhibition assay against HCT116 xenograft; settings: bid
[8] = female, ICR, mouse, liver microsomes, pH 7.4

human recombinant HDAC1 enzyme, sequence (Q13547 whole entry): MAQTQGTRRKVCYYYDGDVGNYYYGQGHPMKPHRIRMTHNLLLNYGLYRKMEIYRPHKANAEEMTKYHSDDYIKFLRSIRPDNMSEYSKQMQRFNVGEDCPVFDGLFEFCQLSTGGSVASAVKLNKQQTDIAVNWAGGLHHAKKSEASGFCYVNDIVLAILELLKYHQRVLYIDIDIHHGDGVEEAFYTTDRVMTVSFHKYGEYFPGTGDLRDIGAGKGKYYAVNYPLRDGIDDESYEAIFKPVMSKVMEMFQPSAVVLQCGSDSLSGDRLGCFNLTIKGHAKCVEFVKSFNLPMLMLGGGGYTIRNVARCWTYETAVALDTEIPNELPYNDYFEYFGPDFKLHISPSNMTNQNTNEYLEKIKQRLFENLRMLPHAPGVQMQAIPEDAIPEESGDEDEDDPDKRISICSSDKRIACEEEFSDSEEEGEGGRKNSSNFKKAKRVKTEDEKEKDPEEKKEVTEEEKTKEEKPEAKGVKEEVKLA

IC50 [1]: 0.16 ± 0.015 µM | IC50 (HCT116 (colon cancer)): 1.6 ± 0.15 µM | IC50 (MCF-7 (breast cancer)): 18 ± 2 µM | IC50 (A549 (lung cancer)): 7.8 ± 0.65 µM | TOP2 inhibitory activity (relaxation assay) (TOP2α; 50 μmol/L): remarkable TOP2 inhibitory activities | TOP2 inhibitory activity (relaxation assay) (TOP2α; 100 μmol/L): remarkable TOP2 inhibitory activities | IC50 [2]: 0.56 to 1.9 µM | half-life at 1 μmol/L [3, 8]: 0.583 h | microsomal CLint at 1 μmol/L [3, 8]: 39.1 µL/min/mg | Microsomal t1/2 relative to compound 25a ([3]; mice liver microsomes): ~3 fold | IC50 (HDAC2): 10 ± 1.4 µM | IC50 (HDAC3): 27 ± 4.8 µM | IC50 (HDAC4): > 100 µM | IC50 (HDAC6): > 100 µM | IC50 (HDAC8): > 100 µM | IC50 (HDAC10): 5.5 ± 1.5 µM | IC50 (HDAC11): > 100 µM | AUC(0-t) ([7]; ip): 86900 ng·h/mL | half-life ([7]; ip): > 24 h | AUC(0-t) ([7]; po): 485 ng·h/mL | half-life ([7]; po): 4.03 h
SMILES: CN1c2ccccc2C(=O)N2[C@H](C(=O)Nc3ccc(C(=O)Nc4ccccc4N)cc3)Cc3c([nH]c4ccccc34)[C@@H]12 [Compound 30a, (7S,13bS)-N-(4-((2-Aminophenyl)carbamoyl)phenyl)-14-methyl-5-oxo-5,7,8,13,13b,14-hexahydroindolo[2′,3′:3,4]pyrido[2,1-b]quinazoline-7-carboxamide]
IC50 (HUVEC): 48 µM | Acetylation of histone 3 and 4 (Acetyl-H3 and Acetyl-H4) [4]: hyperacetylation effect of histone 3 and 4 (Acetyl-H3 and Acetyl-H4) in a dose-dependent manner | Expression of γH2AX (γH2AX in HCT116 cells): increased the expression of γH2AX | Percentage of apoptotic cells (HCT116 cells [5]; HCT116, 0.5 μmol/L): 27.6% | Percentage of apoptotic cells (HCT116 cells [5]; HCT116, 1 μmol/L): 37.1% | Percentage of apoptotic cells (HCT116 cells [5]; HCT116, 5 μmol/L): 88.8% | Ratio of cells at the G2/M phase (HCT116 cells [6]; HCT116, 0.5 μmol/L): 32.9% | Ratio of cells at the G2/M phase (HCT116 cells [6]; HCT116, 1 μmol/L): 36.4% | Ratio of cells at the G2/M phase (HCT116 cells [6]; HCT116, 2 μmol/L): 38.8% | Tumor growth inhibition (TGI) (HCT116 xenograft; 20 mg/kg, i.p., 14 consecutive days): 63.6% | Tumor growth inhibition (TGI) (HCT116 xenograft; 100 mg/kg, p.o., 21 days): 65.42% | Tumor growth inhibition (TGI) (HCT116 xenograft; 150 mg/kg, p.o., 21 days (dose of the combination not given)): 75.2% | Body weight during the test (HCT116 xenograft; p.o., 100 or 150 mg/kg, 21 days): no significant difference
